Conditions in all cases: route intravenous
The subject of experiment [1] is Canis familiaris. Kind of experiment: Percent change in renal vascular resistant e by 1.2 mg/kg of compound administered intravenously in dog. It counts as functional, Canis lupus familiaris. Put shortly:
(§1)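 Adult dogs anesthetized with pentobarbital (45 mg/kg ip), instrumented for electromagnetic renal artery flow; femoral artery cannulated for blood pressure, cardiotachometer for heart rate; iv via femoral vein. Cumulative infusion at rising rates, 5 min each (0.2+1.0 mg/kg for 1.2; 0.2+1.0+5.0 mg/kg for 6.2), in 0.9% saline ± acid/base; ≥2 dogs; maximal % change from predrug over ≥30 min; RVR = MAP/RBF.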

In experiment [2] the test system is Canis familiaris. Kind of experiment: (§2) Percent change in renal blood flow by 1.2 mg/kg of compound administered intravenously in dog. It counts as functional, Canis lupus familiaris, Kidney. In short, it runs like this: as §1
The test system of experiment [3] is Canis familiaris. Kind of experiment: Percent change in mean arterial blood pressure by 1.2 mg/kg of compound administered intravenously in dog. Type of experiment: functional, Canis lupus familiaris. In short, it runs like this: as §1
In experiment [4] the test system is Canis familiaris. The experiment is described as follows: Percent change in heart rate by 1.2 mg/kg of compound administered intravenously in dog. It counts as functional, Canis lupus familiaris. In short, it runs like this: as §1
Experiment [5] concerns Canis familiaris. Kind of experiment: Percent change in renal vascular resistant e by 6.2 mg/kg of compound administered intravenously in dog. Type of experiment: functional, Canis lupus familiaris. Put shortly:
as §1

The subject of experiment [6] is Canis familiaris. Kind of experiment: Percent change in mean arterial blood pressure by 6.2 mg/kg of compound administered intravenously in dog. Type of experiment: functional, Canis lupus familiaris. In short, it runs like this:
as §1

Experiment [7] deals with Canis familiaris. Kind of experiment: Percent change in renal blood flow by 6.2 mg/kg of compound administered intravenously in dog. Type of experiment: functional, Canis lupus familiaris. In short, it runs like this:
as §1

Experiment [8] relates to Canis familiaris. The experiment is described as follows: Percent change in heart rate by 6.2 mg/kg of compound administered intravenously in dog. It counts as functional, Canis lupus familiaris. In short, it runs like this:
as §1

Experiment [9] concerns Canis familiaris. Kind of experiment: Percent increase in myocardial contractile force by 8.75 mg/kg of compound administered intravenously in dog. It counts as functional, Canis lupus familiaris, Myocardium. In short, it runs like this:
(§3)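 Adult mongrel dogs, pentobarbital 45 mg/kg ip, artificially respired; right thoracotomy, Walton Brodie strain gauge on right ventricle at 100 g baseline tension. Only dogs giving >100% contractile-force rise to dopamine (10-15 μg/kg per min × 3 min) were used. Compound in 10-15% dimethylformamide, total dose infused iv into femoral vein; % change in contractile force.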

For experiment [10], the system named is Canis familiaris. The experiment is described as follows: Percent increase in myocardial contractile force by 0.025 mg/kg of compound administered intravenously in dog. Type of experiment: functional, Canis lupus familiaris, Myocardium. Put shortly: as §3
Experiment [11] concerns Canis familiaris. The experiment is described as follows: Percent increase in myocardial contractile force by 1.75 mg/kg of compound administered intravenously in dog. It counts as functional, Canis lupus familiaris, Myocardium. Put shortly:
as §3

Experiment [12] deals with Canis familiaris. The experiment is described as §2. It counts as functional, Canis lupus familiaris. In short, it runs like this: as §1
Experiment [13] deals with Canis familiaris. Kind of experiment: Percent increase in myocardial contractile force by 1.88 mg/kg of compound administered intravenously in dog. Type of experiment: functional, Canis lupus familiaris, Myocardium. In short, it runs like this: as §3

Drawing on ChEMBL document CHEMBL1124472, “Renal vasodilators. The role of the 4-substituent in isoquinolin-3-ol cardiovascular agents: 4-ureido derivatives of isoquinolin-3-ol with selective renal vasodilator properties” (1989), this text covers Change and Increase for 33 compounds.

Each structure is given as a SMILES string.

Consider `C=CCNC(=O)Nc1c(O)nc(C)c2cc(OC)c(OC)cc12`, for which the Change with Canis familiaris [1] is -44%; in the experiment on Canis familiaris [2], 97%; with Canis familiaris [3] it was 8%; in the experiment on Canis familiaris [4], -3%.

With `CCCCNC(=O)Nc1c(O)nc(C)c2cc(O)c(O)cc12`, the Change was 2% in the experiment on Canis familiaris [1], -2% in the experiment with Canis familiaris [2], -1% in the experiment with Canis familiaris [3] and 2% in the experiment with Canis familiaris [4].

With `COc1cc2cnc(O)c(NC(C)=O)c2cc1OC`, the Change in the experiment on Canis familiaris [5] is listed as -12%; in the experiment with Canis familiaris [6], 14%; with Canis familiaris [7], 30%; with Canis familiaris [8], -8%.

In the case of `CCCCC(=O)Nc1c(O)nc(C)c2cc(OC)c(OC)cc12`, the Change with Canis familiaris [5] is given as 13%; in the experiment on Canis familiaris [6], 3%; in the experiment on Canis familiaris [7], -9%; in the experiment on Canis familiaris [8], 6%.

Consider `CCNC(=O)Nc1c(O)nc(C)c2cc(OC)c(OC)cc12`, for which the Change in the experiment on Canis familiaris [1] is -22%; in the experiment on Canis familiaris [2] it was 28%; in the experiment with Canis familiaris [3], 0%; in the experiment with Canis familiaris [4] it was 0%.

Turning to `COc1cc2c(C)nc(O)c(NC(=O)Nc3ccc(C(=O)O)cc3)c2cc1OC`, the Change with Canis familiaris [1] is reported as -28%; in the experiment on Canis familiaris [2], 40%; in the experiment on Canis familiaris [3] it was -1%; in the experiment with Canis familiaris [4] it was -12%.

For `COc1cc2c(C)nc(O)c(NC(=O)Nc3ccccc3)c2cc1OC`, the Change in the experiment on Canis familiaris [1] is given as 35%; with Canis familiaris [2] it was -23%; with Canis familiaris [3] it was 0%; with Canis familiaris [4] it was -13%.

With `COc1cc2c(C)nc(O)c(NC(=O)NC(C)(C)C)c2cc1OC`, the Change is -8% in the experiment with Canis familiaris [5], 1% in the experiment on Canis familiaris [6], 10% in the experiment with Canis familiaris [7] and -4% in the experiment on Canis familiaris [8].

Take `CCCCNC(=O)Nc1c(O)nc(C)c2cc(OC)ccc12`: the Change was 16% with Canis familiaris [1], -12% with Canis familiaris [2], 3% in the experiment on Canis familiaris [3] and -6% in the experiment on Canis familiaris [4].

On to `C=CCOC(=O)Nc1c(O)nc(C)c2cc(OC)c(OC)cc12`, for which the Change in the experiment with Canis familiaris [5] is -11%; in the experiment on Canis familiaris [6], -9%; in the experiment with Canis familiaris [7] it was 2%; in the experiment with Canis familiaris [8], -2%.

For the compound `COc1cc2c(C)nc(O)c(NC(=O)C(C)C)c2cc1OC`, the Change is -4% in the experiment on Canis familiaris [5], -2% in the experiment on Canis familiaris [6], -5% in the experiment on Canis familiaris [7] and -1% with Canis familiaris [8].

Regarding `COc1cc2c(C)nc(O)c(NC(=O)Nc3ccc(C(F)(F)F)cc3)c2cc1OC`, the Change with Canis familiaris [5] is recorded as -29%; in the experiment on Canis familiaris [6], 4%; in the experiment with Canis familiaris [7] it was 49%; with Canis familiaris [8], 10%.

With `COc1cc2c(C)nc(O)c(NC(=O)Nc3ccc([N+](=O)[O-])cc3)c2cc1OC`, the Change in the experiment with Canis familiaris [1] is -2%; in the experiment on Canis familiaris [2], 3%; in the experiment on Canis familiaris [3], 1%; in the experiment on Canis familiaris [4], -1%.

On to `C=CCNC(=O)Nc1c(O)nc(C)c2cc(OCC)c(OC)cc12`, for which the Change in the experiment with Canis familiaris [1] is recorded as -22%; with Canis familiaris [2], 28%; in the experiment with Canis familiaris [3], -2%; with Canis familiaris [4], 29%.

With `COc1cccc(NC(=O)Nc2c(O)nc(C)c3cc(OC)c(OC)cc23)c1`, the Change in the experiment with Canis familiaris [5] is -36%; in the experiment on Canis familiaris [6], -1%; with Canis familiaris [7], 59%; in the experiment on Canis familiaris [8], -2%.

With `COc1cc2c(C)nc(O)c(NC(C)=O)c2cc1OC`, the Change was -24% in the experiment with Canis familiaris [5], 6% in the experiment with Canis familiaris [6], 39% in the experiment with Canis familiaris [7] and 14% in the experiment with Canis familiaris [8]. The compound further registered an Increase in the experiment with Canis familiaris [9] of 47%.

As for `COc1cc2c(C)nc(O)c(NC(=O)Nc3cccc(C(F)(F)F)c3)c2cc1OC`, the Change with Canis familiaris [5] is reported as -16%; with Canis familiaris [6], 2%; in the experiment on Canis familiaris [7] it was 23%; in the experiment on Canis familiaris [8], -10%.

In turn, `CCc1c(O)nc(C)c2cc(OC)c(OC)cc12` yielded an Increase in the experiment on Canis familiaris [10] of 143%.

`COc1cc2cc(O)nc(C)c2cc1OC` returned an Increase in the experiment with Canis familiaris [11] of 100%.

In the case of `COc1ccc(NC(=O)Nc2c(O)nc(C)c3c(OC)c(OC)c(OC)cc23)cc1`, the Change with Canis familiaris [5] is -15%; with Canis familiaris [6], -4%; with Canis familiaris [7] it was 14%; in the experiment with Canis familiaris [8] it was 7%.

With `CNC(=O)Nc1c(O)nc(C)c2cc(OC)c(OC)cc12`, the Change in the experiment on Canis familiaris [1] is listed as -5%; in the experiment with Canis familiaris [2], 4%; in the experiment with Canis familiaris [3], 4%; in the experiment with Canis familiaris [4] it was 3%.

In the case of `COc1ccc(NC(=O)Nc2c(O)nc(C)c3cc(OC)c(OC)cc23)cc1`, the Change is -32% in the experiment with Canis familiaris [5], 12% with Canis familiaris [6], 68% in the experiment with Canis familiaris [7] and 2% in the experiment with Canis familiaris [8].

For the compound `CCCCOC(=O)Nc1c(O)nc(C)c2cc(OC)c(OC)cc12`, the Change in the experiment on Canis familiaris [5] is 29%; in the experiment with Canis familiaris [6], -3%; in the experiment on Canis familiaris [7], -23%; with Canis familiaris [8], -6%.

For the compound `COc1cc2c(C)nc(O)c(NC(=O)NC3CCCCC3)c2cc1OC`, the Change was -4% in the experiment with Canis familiaris [1], 7% in the experiment with Canis familiaris [2], 0% in the experiment with Canis familiaris [3] and 0% with Canis familiaris [4].

Consider `CCOc1cc2c(C)nc(O)c(NC(=O)Nc3ccc(OC)cc3)c2cc1OC`, for which the Change in the experiment on Canis familiaris [5] is given as 15%; in the experiment with Canis familiaris [6] it was 6%; with Canis familiaris [7] it was -8%; with Canis familiaris [8], 10%.

Turning to `CCCCCC(=O)Nc1c(O)nc(C)c2cc(OC)c(OC)cc12`, the Change in the experiment on Canis familiaris [5] was 40%; in the experiment with Canis familiaris [6], 0%; in the experiment with Canis familiaris [7], -27%; in the experiment with Canis familiaris [8], -9%.

`COc1cc2c(C)nc(O)c(NC(=O)NC(C)C)c2cc1OC`: the Change is -10% in the experiment on Canis familiaris [1], 11% in the experiment with Canis familiaris [2], -9% in the experiment with Canis familiaris [3] and 3% with Canis familiaris [4].

With `CCCCNC(=O)Nc1c(O)nc(C)c2cc(OC)c(OC)cc12`, the Change in the experiment with Canis familiaris [5] is -52%; with Canis familiaris [1] it was -27%; with Canis familiaris [2], 36%; with Canis familiaris [6] it was 4%; in the experiment with Canis familiaris [3], -3%; in the experiment with Canis familiaris [7], 117%. In addition, the values for the Change in the experiment on Canis familiaris [8] and in the experiment with Canis familiaris [4] were -2% and 6%, respectively.

As to `COc1cccc(NC(=O)Nc2c(O)nc(C)c3cc(OC)ccc23)c1`, the Change in the experiment on Canis familiaris [1] is listed as -4%; in the experiment with Canis familiaris [2], 17%; with Canis familiaris [3] it was 2%; in the experiment on Canis familiaris [4] it was 5%.

Turning to `COc1cccc(NC(=O)Nc2c(O)nc(C)c3c(OC)c(OC)ccc23)c1`, the Change in the experiment with Canis familiaris [12] is given as 17%; with Canis familiaris [1], -16%; in the experiment with Canis familiaris [3], -3%; in the experiment with Canis familiaris [4], -2%.

The compound `COc1cc2c(C)nc(O)c(N)c2cc1OC` displayed an Increase with Canis familiaris [13] of 114%. For the same compound, the Change is -13% with Canis familiaris [5], 23% with Canis familiaris [2], 6% in the experiment with Canis familiaris [6] and 4% in the experiment with Canis familiaris [8].

In the case of `CCOC(=O)c1ccc(NC(=O)Nc2c(O)nc(C)c3cc(OC)c(OC)cc23)cc1`, the Change with Canis familiaris [1] is given as -4%; in the experiment on Canis familiaris [2] it was 2%; with Canis familiaris [3], -2%; in the experiment with Canis familiaris [4] it was -1%.

In the case of `CCCNC(=O)Nc1c(O)nc(C)c2cc(OC)c(OC)cc12`, the Change with Canis familiaris [1] was 0%; with Canis familiaris [2], 5%; in the experiment with Canis familiaris [3], 1%; with Canis familiaris [4], -7%.
